Data from ChEMBL document CHEMBL3580590, “A Developability-Focused Optimization Approach Allows Identification of in Vivo Fast-Acting Antimalarials: N-[3-[(Benzimidazol-2-yl)amino]propyl]amides” (J Med Chem, 2015).
Converted amounts (≈) assume the structure as drawn. The source made the active and inactive calls. The rule behind the calls is not given here.

Key:
Plasmodium falciparum [1] = assay: Antimalarial activity against Plasmodium falciparum 3D7A infected in red blood cells assessed as inhibition of parasite growth after 24 hrs by [3H]hypoxanthine incorporation assay; assay type: functional, organism-based
Summary of the method: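 P. falciparum 3D7 parasitized RBC (0.5% parasitemia, 2% hematocrit) in RPMI-1640 with 5% albumax and 5 μM hypoxanthine. 3H-hypoxanthine was then added for a further 24 h. Cells were harvested onto glass-fiber filters and incorporation was read by scintillation; IC50 was derived.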

[2] = Cytotoxicity against human HepG2 cells by ATP bioluminescene method; assay type: cell-based; conditions: read-out: TC50 (the source's name)
[3] = Kinetic solubility of the compound in DMSO/phosphate buffered saline at pH 7.4 by chemiluminescent nitrogen detection method; assay type: physicochemical; conditions: read-out: Kinetic_solubility
Summary of the method: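 Kinetic solubility from DMSO stock solution in phosphate-buffered saline, pH 7.4, quantified by chemiluminescent nitrogen detection.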

[4] = Selectivity index, ratio of TC50 for human HepG2 cells to IC50 for Plasmodium falciparum 3D7A; assay type: toxicity, cell-based; conditions: read-out: Selectivity Index
[5] = target: Voltage-gated inwardly rectifying potassium channel KCNH2 (Homo sapiens, UniProt Q12809); assay: Inhibition of human ERG by IonWorks electrophysiology
Plasmodium falciparum [6] = assay: Antimalarial activity against chloroquine and pyrimethamine-resistant Plasmodium falciparum W2 assessed as inhibition of parasite growth; assay type: functional, organism-based
Summary of the method: (§1)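 Growth inhibition by [3H]-hypoxanthine incorporation, which tracks parasite growth. Parasitised RBC culture (0.5% parasitemia, 2% haematocrit) in RPMI-1640 with 5% Albumax and 5 μM hypoxanthine, exposed to serial drug dilutions. Cells harvested onto glass-fibre filters, radioactivity counted, IC50 derived.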

Plasmodium falciparum [7] = assay: Antimalarial activity against chloroquine and pyrimethamine-resistant Plasmodium falciparum V1/S assessed as inhibition of parasite growth; assay type: functional, organism-based; summary of the method: as §1
[8] = Clearance in CD1 mouse at 1 mg/kg, iv by LC-MS/MS analysis; assay type: ADME, organism-based; conditions: in vivo
Summary of the method: (§2)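 Mice were dosed IV at 1 mg/kg (0.1 mg/mL in 20% encapsine, 5% DMSO in saline) or PO at 10 mg/kg (1 mg/mL suspension in 1% methylcellulose), 10 mL/kg each. After IV dosing, blood was sampled from 5 min to 24 h. Blood was mixed 1:1 with 0.1% saponine and frozen at −80 °C. Samples were acetonitrile-extracted and analyzed by positive-ESI LC-MS/MS.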

Plasmodium falciparum [9] = conditions: 3D70087/N9, 100 mg/kg
[10] = Solubility of the compound in fasted state simulated intestinal fluid; assay type: ADME
Plasmodium falciparum [11] = assay: Antimalarial activity against erythrocytic stage of Plasmodium falciparum 3D70087/N9 infected in NSG mouse engrafted with human erythrocytes assessed as parasite killing at 100 mg/kg, po qd for 4 days starting from day 3 to day 6 after parasite infection measured 48 hrs after initiation of drug treatment by Giemsa-staining based microscopy; assay type: functional, organism-based
[12] = Oral bioavailability in CD1 mouse at 10 mg/kg administered via gavage by LC-MS/MS analysis; assay type: ADME, organism-based; conditions: in vivo; summary of the method: as §2

Chain of Voltage-gated inwardly rectifying potassium channel KCNH2 (Q12809 whole entry): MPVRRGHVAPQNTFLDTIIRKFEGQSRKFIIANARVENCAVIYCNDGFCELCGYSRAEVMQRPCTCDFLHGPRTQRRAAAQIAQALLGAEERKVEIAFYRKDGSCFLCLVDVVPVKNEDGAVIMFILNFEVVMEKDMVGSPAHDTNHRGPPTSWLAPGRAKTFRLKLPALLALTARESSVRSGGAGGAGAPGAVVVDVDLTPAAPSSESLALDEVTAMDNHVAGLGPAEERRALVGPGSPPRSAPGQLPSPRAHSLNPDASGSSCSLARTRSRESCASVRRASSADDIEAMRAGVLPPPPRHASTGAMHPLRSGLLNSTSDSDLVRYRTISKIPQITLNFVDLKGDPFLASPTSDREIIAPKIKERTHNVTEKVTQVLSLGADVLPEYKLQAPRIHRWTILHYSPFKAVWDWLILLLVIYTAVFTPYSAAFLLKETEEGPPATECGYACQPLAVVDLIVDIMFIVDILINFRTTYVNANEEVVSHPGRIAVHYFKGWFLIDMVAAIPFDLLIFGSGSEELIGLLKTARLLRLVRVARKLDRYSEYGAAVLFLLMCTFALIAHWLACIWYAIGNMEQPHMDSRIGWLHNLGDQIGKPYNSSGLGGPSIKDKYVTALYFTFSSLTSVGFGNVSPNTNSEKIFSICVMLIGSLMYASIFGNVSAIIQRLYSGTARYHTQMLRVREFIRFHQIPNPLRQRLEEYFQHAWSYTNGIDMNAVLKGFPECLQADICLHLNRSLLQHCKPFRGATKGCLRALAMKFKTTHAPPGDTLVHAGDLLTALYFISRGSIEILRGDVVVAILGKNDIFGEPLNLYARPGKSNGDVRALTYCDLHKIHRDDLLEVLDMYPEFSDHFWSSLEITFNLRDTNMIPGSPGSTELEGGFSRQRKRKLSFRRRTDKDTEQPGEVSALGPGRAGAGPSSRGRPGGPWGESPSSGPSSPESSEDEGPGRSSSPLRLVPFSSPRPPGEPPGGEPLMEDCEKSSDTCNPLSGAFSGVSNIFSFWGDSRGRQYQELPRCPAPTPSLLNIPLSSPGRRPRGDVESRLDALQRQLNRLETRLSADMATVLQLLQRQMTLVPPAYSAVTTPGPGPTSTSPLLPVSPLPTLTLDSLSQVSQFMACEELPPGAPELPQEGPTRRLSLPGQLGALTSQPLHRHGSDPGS

Row | Structure (SMILES) | IC50 (Plasmodium falciparum [1]) | also measured
1 | O=C(NCCCNc1nc2ccccc2[nH]1)c1cccc(Cl)c1Cl | 3420 nM | 
2 | O=C(NCC1(CNc2nc3ccccc3[nH]2)CC1)c1cc(Cl)cc(Cl)c1 | 1030 nM | 
3 | O=C(NCCCNc1nc2ccccc2[nH]1)c1cncc(Cl)c1 | 460 nM | 
4 | O=C(NCCCNc1nc2ccccc2[nH]1)c1cccc(CO)c1 | > 5000 nM | 
5 | O=C(NCCCNc1nc2ccccc2[nH]1)c1cc(Cl)ccc1Cl | 1210 nM | 
6 | Cn1c(NCCCNC(=O)c2cc(Cl)cc(Cl)c2)nc2ccccc21 | > 5000 nM | 
7 | O=C(Cc1cccc(Cl)c1)NCCCNc1nc2ccccc2[nH]1 | 660 nM | 
8 | O=C(NCCNc1nc2ccccc2[nH]1)c1cc(Cl)cc(Cl)c1 | 1830 nM | 
9 | COC(=O)c1ccc2[nH]c(NCCCNC(=O)c3cc(Cl)cc(Cl)c3)nc2c1 | 150 nM | CC50 [2]: 25.7 µM; solubility kinetic [3]: 29 µM (≈ 12.2 µg/mL)
10 | O=C(NCCCNc1nc2ccncc2[nH]1)c1cc(Cl)cc(Cl)c1 | 1060 nM | 
11 | O=C(NCCCNc1nc2ccccc2[nH]1)c1ccc(CN2CCCC2)cc1 | 2300 nM | CC50 [2]: > 100 µM; solubility kinetic [3]: 322 µM (≈ 122 µg/mL)
12 | CS(=O)(=O)Nc1cccc(C(=O)NCCCNc2nc3ccccc3[nH]2)c1 | > 5000 nM | 
13 | O=C(NCCCNc1nc2ccccc2[nH]1)c1ccc(Cl)c(Cl)c1 | 170 nM | 
14 | O=C(NCCCNc1nc2ccccc2[nH]1)c1c(Cl)cccc1Cl | > 5000 nM | 
15 | O=C(NCCCNc1nc2ccccc2[nH]1)c1ccc2c(c1)OCCO2 | 1650 nM | 
16 | O=C(NCCCNc1nc2ccccc2[nH]1)c1ccc2c(c1)OCO2 | 3360 nM | 
17 | CN1CCN(Cc2ccc(C(=O)NCCCNc3nc4ccccc4[nH]3)cc2)CC1 | > 5000 nM | 
18 | Cc1ccc(C(=O)NCCCNc2nc3ccccc3[nH]2)o1 | 2260 nM | 
19 | O=C(c1cc(Cl)cc(Cl)c1)N1CCN(c2nc3ccccc3[nH]2)CC1 | 2520 nM | 
20 | O=C(NCCCCNc1nc2ccccc2[nH]1)c1cc(Cl)cc(Cl)c1 | 400 nM | 
21 | O=C(NCC(O)CNc1nc2ccccc2[nH]1)c1cc(Cl)cc(Cl)c1 (stereo unspecified) | 1380 nM | 
22 | O=C(NCCCNc1nc2ccccc2[nH]1)c1ccnc(C(F)(F)F)c1 | 250 nM | CC50 [2]: > 100 µM; solubility kinetic [3]: 349 µM (≈ 127 µg/mL)
23 | N#Cc1ccc(C(=O)NCCCNc2nc3ccccc3[nH]2)cc1F | 1370 nM | 
24 | O=C(NCCCNc1nc2ccccc2[nH]1)c1cccc(C(F)(F)F)c1 | 140 nM | 

Row | Structure (SMILES) | IC50 (Plasmodium falciparum [1]) | also measured
25 | O=C(CCNC(=O)c1cc(Cl)cc(Cl)c1)Nc1nc2ccccc2[nH]1 | 4180 nM | 
26 | O=C(NCCCNc1nc2ccccc2[nH]1)c1cccc(Cl)c1 | 300 nM | 
27 | CC(C)(C)OC(=O)N1CCC(C(=O)NCCCNc2nc3ccccc3[nH]2)CC1 | 900 nM | CC50 [2]: > 100 µM; solubility kinetic [3]: 393 µM (≈ 158 µg/mL); selectivity ratio [4]: > 111; IC50 [5]: > 50.1 µM
28 | CN(C)Cc1ccc(C(=O)NCCCNc2nc3ccccc3[nH]2)cc1 | 2260 nM | 
29 | O=C(NCCCNc1nc2ccccc2[nH]1)C1CCC(CO)CC1 (stereo unspecified) | > 5000 nM | 
30 | N#Cc1cccc(C(=O)NCCCNc2nc3ccccc3[nH]2)c1 | 380 nM | 
31 | CN(CCCNc1nc2ccccc2[nH]1)C(=O)c1cc(Cl)cc(Cl)c1 | > 5000 nM | 
32 | O=C(NCCCNc1nc2ccccc2[nH]1)c1ccc(Cl)cc1Cl | 4030 nM | 
33 | O=C(NCCCNc1nc2ccccc2[nH]1)c1ccncc1 | > 5000 nM | 
34 | Cn1cccc1C(=O)NCCCNc1nc2ccccc2[nH]1 | > 5000 nM | 
35 | O=C(NCCCNc1nc2ccccc2[nH]1)c1ccccc1 | 3170 nM | 
36 | Cc1cccc(C(=O)NCCCNc2nc3ccccc3[nH]2)c1 | 970 nM | 
37 | O=C(NCCCNc1nc2ccccc2[nH]1)C1CCOCC1 | 2640 nM | 
38 | O=C(NCCCNc1nc2c(F)cccc2[nH]1)c1cc(Cl)cc(Cl)c1 | 300 nM | 
39 | O=C(NCCCNc1nc2ccccc2[nH]1)c1cccc(CN2CCCC2)c1 | > 5000 nM | 
40 | O=C(NCCCNc1nc2ccccc2[nH]1)c1ccccn1 | > 5000 nM | 
41 | O=C(NCCCNc1nc2ccccc2[nH]1)C1CCC(O)CC1 (stereo unspecified) | > 5000 nM | 
42 | O=C(NCCCNc1nc2ccccc2[nH]1)C1CCNCC1 | > 5000 nM | 
43 | O=C(O)c1ccc2[nH]c(NCCCNC(=O)c3cc(Cl)cc(Cl)c3)nc2c1 | > 5000 nM | 
44 | O=C(NC1(c2nc3ccccc3[nH]2)CC1)c1cc(Cl)cc(Cl)c1 | > 5000 nM | 
45 | O=C(NC1CCN(c2nc3ccccc3[nH]2)C1)c1cc(Cl)cc(Cl)c1 (stereo unspecified) | > 5000 nM | 
46 | CN(C)C(=O)c1cccc(C(=O)NCCCNc2nc3ccccc3[nH]2)c1 | > 5000 nM | 
47 | CC(CCNC(=O)c1cc(Cl)cc(Cl)c1)Nc1nc2ccccc2[nH]1 (stereo unspecified) | 1580 nM | 
48 | CC(CNC(=O)c1cc(Cl)cc(Cl)c1)CNc1nc2ccccc2[nH]1 (stereo unspecified) | 520 nM | 

Row | Structure (SMILES) | IC50 (Plasmodium falciparum [1]) | also measured
49 | O=C(NCCCNc1nc2ccccc2[nH]1)c1ccccc1Cl | 1050 nM | 
50 | COc1cccc(C(=O)NCCCNc2nc3ccccc3[nH]2)c1 | 930 nM | 
51 | O=C(NCCCNc1nc2ccccc2[nH]1)c1cccc(O)c1 | > 5000 nM | 
52 | O=C(NCCCNc1nc2ccccc2[nH]1)c1cccc(OC(F)(F)F)c1 | 370 nM | 
53 | COc1c(Cl)cc(C(=O)NCCCNc2nc3ccccc3[nH]2)cc1Cl | 100 nM | 
54 | O=C(Nc1cccc(-c2nc3ccccc3[nH]2)c1)c1cc(Cl)cc(Cl)c1 | 1520 nM | CC50 [2]: 26.3 µM; solubility kinetic [3]: 64 µM (≈ 24.5 µg/mL); selectivity ratio [4]: 17.3; IC50 [5]: > 14.8 µM
55 | O=C(NCCCNc1nc2ccccc2[nH]1)c1cc(Cl)c(O)c(Cl)c1 | > 5000 nM | 
56 | CCc1nc(N)nc(N)c1-c1ccc(Cl)cc1 [PYRIMETHAMINE] | 68 nM | IC50 (Plasmodium falciparum [6]): > 20000 nM; IC50 (Plasmodium falciparum [7]): > 20000 nM
57 | O=C(NCCCNc1nc2ccccc2[nH]1)C1CCCCC1 | 1800 nM | 
58 | O=C(NCCCNc1nc2ccccc2[nH]1)c1cc(Cl)cc(Cl)c1 | 94 nM | clearance [8]: 39.7 mL/min/kg; inhibition (Plasmodium falciparum [9]): Active; CC50 [2]: 36.3 µM; solubility kinetic [3]: 239 µM (≈ 86.8 µg/mL); IC50 (Plasmodium falciparum [6]): 410 nM; solubility [10]: > 100 µg/mL; IC50 (Plasmodium falciparum [7]): 1030 nM; Activity (Plasmodium falciparum [11]): Active; bioavailability [12]: 81%
59 | Cc1ccc(C(=O)NCCCNc2nc3ccccc3[nH]2)s1 | 1830 nM | 
60 | O=C(NCCCNc1nc2cc(F)ccc2[nH]1)c1cc(Cl)cc(Cl)c1 | 120 nM | 
61 | O=C(NCCCNc1nc2ccccc2[nH]1)c1cc(F)cc(F)c1 | 320 nM | 
62 | O=C(O)c1cccc(C(=O)NCCCNc2nc3ccccc3[nH]2)c1 | > 5000 nM | 
63 | O=C(NCCCNc1nc2ccccc2[nH]1)c1ccc(Cl)cc1 | 1080 nM | 
64 | N#Cc1ccc2[nH]c(NCCCNC(=O)c3cc(Cl)cc(Cl)c3)nc2c1 | 1470 nM | 
65 | CN(CCCNC(=O)c1cc(Cl)cc(Cl)c1)c1nc2ccccc2[nH]1 | 1800 nM | 
66 | O=C(NCCCNc1nc2ccccc2[nH]1)c1ccc2c(c1)CCO2 | 3260 nM | 
67 | COC(=O)c1cccc(C(=O)NCCCNc2nc3ccccc3[nH]2)c1 | 630 nM | 
68 | COc1cc(OC)cc(C(=O)NCCCNc2nc3ccccc3[nH]2)c1 | 330 nM | 
69 | O=C(NCCCNc1nc2cccnc2[nH]1)c1cc(Cl)cc(Cl)c1 | 2540 nM | 
70 | O=C(NCCCNc1nc2ccccc2[nH]1)c1cccnc1 | > 5000 nM | 
71 | O=C(NCCCCc1nc2ccccc2[nH]1)c1cc(Cl)cc(Cl)c1 | > 5000 nM | 
